Data set [1] relates to pLuc705 cells. Put plainly: MTT cell viability assay. In kind it is cell-based, human. The conditions noted are these: for inhibition of cell proliferation by monomers: 500 μM each, individually or in combination. A digest of the protocol:
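pLuc705 cells seeded 20 h before at 9000 cells/well. Exposed 24 h to 0, 2, 10, 20, 40 or 60 μM conjugate in OptiMEM with 10% serum; arginine and X monomers given at 500 μM alone or combined. Phase images taken first, then MTT at 0.5 mg/ml final for 4 h at 37°C and DMSO/0.01M HCl 10 min. A540 read; % viability relative to mean of untreated wells; six points, two experiments.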
(Formazan colour is commonly taken as a measure of viable cells.)

Data set [2] relates to human β-globin thalassemic intron 2 mutated splice site at nucleotide 705 (pLuc705 cells). The data set is described as follows: Nuclear activity assay. As to conditions: 24 h; for luciferase activity compared with conjugates with 8 and 7 repeats: 10 μM; for luciferase activity in 60% serum: 60% serum-containing medium; for reduction of luciferase activity in 10% serum: versus 0% serum, R9−PMO data not shown; for luciferase activity over the background: 1 μM, OptiMEM with or without 10% serum, RLU per microgram protein; for relative nuclear antisense activity in the oligoarginine, RX, RXR and RB panels: 1 and 5 μM. In kind it is cell-based. In a few lines:
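Splice-correction luciferase assay in pLuc705 cells, seeded 20 h before at 30 000 cells/well. Cells washed, then treated 24 h with conjugate at 1, 5 or 10 μM in OptiMEM with 0, 10, 30 or 60% serum. Lysed 30 min at 4°C, clarified at 1000g, and luminescence read after adding luciferase reagent. RLU normalised per μg protein (BCA). Mean ± SD of 6–9 points, three independent experiments.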

The subject of data set [3] is pLuc705 cells. Put plainly: Cell uptake assay. The conditions noted are these: 2 μM, media containing 30 and 60% serum. In kind it is cell-based, human. A digest of the protocol: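 pLuc705 cells (HeLa stably carrying luciferase interrupted by β-globin intron 2 with mutated splice site at 705) seeded 20 h before at 100 000 cells/well. Treated 24 h with 2 μM 3′-carboxyfluorescein-tagged conjugate in OptiMEM with 0, 10, 30 or 60% serum. Trypsin 10 min at 37°C strips membrane-bound material, then cells are washed and analysed by flow cytometry. Mean fluorescence ± SD, six points, two independent experiments.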

For data set [4] the following is noted: cited from earlier work.
For data set [5], the system named is pLuc705 cells. Put plainly: Microscopic images of treated cells. In kind it is cell-based, human. The conditions noted are these: 60 μM, OptiMEM with 10% serum, 24 h, ×100. A digest of the protocol: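 pLuc705 cells seeded at 9000 cells/well 20 h before treatment, then exposed 24 h to conjugate or vehicle in OptiMEM with 10% serum. Phase-contrast images were taken directly in culture medium on an inverted microscope, before the MTT read-out on the same wells.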

Data set [6] concerns pLuc705 cells. Put plainly: Propidium iodide membrane integrity. In kind it is cell-based, human. The conditions noted are these: for membrane damage / PI histogram shift with 0.5 or 5 h treatment: 60 μM, 0.5 and 5 h; for effect of addition of 10% serum on membrane toxicity: (RX)8−PMO data not shown; for effect on membrane integrity at higher concentrations: up to 60 µM tested.

Data set [7] concerns fresh rat red blood cells. The data set is described as follows: Hemolysis assay. In kind it is cell-based. As to conditions: 60 μM, 1 h at 37°C, hemoglobin release (absorbance at 540 nm); four data points from two independent experiments. A digest of the protocol:
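Fresh rat blood red cells exposed 1 h at 37°C to conjugate at 60 μM, with PBS as background and 0.005% TX-100 as positive control. Released hemoglobin read as absorbance at 540 nm. Mean ± SD of four data points from two independent experiments.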

The test system of data set [8] is human liver HepG2 cells. Put plainly: MTT toxicity in HepG2 cells. In kind it is cell-based. As to conditions: up to 60 μM, data not shown. In a few lines: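 HepG2 cells kept in RPMI 1640 with 2 mM L-glutamine, 100 U/ml penicillin and 10% FBS at 37°C, 5% CO2. Treatments were in OptiMEM with or without FBS. MTT added to a final 0.5 mg/ml for 4 h at 37°C. Most of the medium was replaced with DMSO containing 0.01M HCl for 10 min at 37°C. A540 was normalized to the mean of untreated wells.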

Entries after “also recorded” stand apart in the source; their conditions may differ.

Regarding `N=C(N)NCCC[C@H](N)C(=O)O` [arginine], in data set [1], the “inhibition of cell proliferation by monomers” value was “no inhibition of cell proliferation”.
For RBRBRBB [(RB)3−PMO], in data set [2], the “luciferase activity compared with conjugates with 8 and 7 repeats” value was “much lower luciferase activity”.
In the case of RXRXRXB [(RX)3−PMO], in data set [2], the “luciferase activity compared with conjugates with 8 and 7 repeats” value was “much lower luciferase activity”.
In the case of RXRRXRRXRRXRXB [(RXR)4−PMOF], the “effect of higher serum concentrations on uptake” value in data set [3] is “decreased”.
Regarding `NCCCCCC(=O)O` [X, 6-aminohexanoic acid], the “inhibition of cell proliferation by monomers” value in data set [1] was “no inhibition of cell proliferation”.
Regarding RXRXRXRXRXB [(RX)5−PMO], the “luciferase activity compared with conjugates with 8 and 7 repeats” value in data set [2] is on record as “much lower luciferase activity”.
Regarding RRRRRRRRRXB [R9−PMO], in data set [2], the “luciferase activity in 60% serum” value was “no activity” and the “reduction of luciferase activity in 10% serum” value is “approximately 30%”.
As to RBRBRBRBRBRBRBRBB [(RB)8−PMO], the “change of luciferase activity on addition of 10% serum” value (shortened to “change … of 10% serum”) in data set [2] (5 μM) is on record as “nearly doubled”. In addition, the “stability (of the peptide portion) in cells” value in data set [4] is given as “only partially degraded”.
For RRRRRRRRXB [R8−PMO], in data set [2], the “luciferase activity in 60% serum” value is given as “no activity” and the “reduction of luciferase activity in 10% serum” value is reported as “approximately 30%”.
In general, cell viability refers to the share of living cells, or the viability signal relative to a control. Low values mean a greater loss of cells, high ones better survival. Take `CC(=O)N[C@@H](CCCNC(=N)N)C(=O)NCCCCCC(=O)N[C@@H](CCCNC(=N)N)C(=O)NCCCCCC(=O)N[C@@H](CCCNC(=N)N)C(=O)NCCCCCC(=O)N[C@@H](CCCNC(=N)N)C(=O)NCCCCCC(=O)N[C@@H](CCCNC(=N)N)C(=O)NCCCCCC(=O)N[C@@H](CCCNC(=N)N)C(=O)NCCCCCC(=O)N[C@@H](CCCNC(=N)N)C(=O)NCCCCCC(=O)N[C@@H](CCCNC(=N)N)C(=O)NCCCCCC(=O)NCCC(=O)N1CCN(P(=O)(OC[C@@H]2CN(P(=O)(OC[C@@H]3CN(P(=O)(OC[C@@H]4CN(P(=O)(OC[C@@H]5CN(P(=O)(OC[C@@H]6CN(P(=O)(OC[C@@H]7CN(P(=O)(OC[C@@H]8CN(P(=O)(OC[C@@H]9CN(P(=O)(OC[C@@H]%10CN(P(=O)(OC[C@@H]%11CN(P(=O)(OC[C@@H]%12CN(P(=O)(OC[C@@H]%13CN(P(=O)(OC[C@@H]%14CN(P(=O)(OC[C@@H]%15CN(P(=O)(OC[C@@H]%16CN(P(=O)(OC[C@@H]%17CN(P(=O)(OC[C@@H]%18CN(P(=O)(OC[C@@H]%19CN(C(C)=O)C[C@H](n%20cnc%21c(N)ncnc%21%20)O%19)N(C)C)C[C@H](n%19ccc(N)nc%19=O)O%18)N(C)C)C[C@H](n%18cnc%19c(N)ncnc%19%18)O%17)N(C)C)C[C@H](n%17cc(C)c(=O)[nH]c%17=O)O%16)N(C)C)C[C@H](n%16cc(C)c(=O)[nH]c%16=O)O%15)N(C)C)C[C@H](n%15cnc%16c(=O)[nH]c(N)nc%16%15)O%14)N(C)C)C[C@H](n%14cnc%15c(N)ncnc%15%14)O%13)N(C)C)C[C@H](n%13ccc(N)nc%13=O)O%12)N(C)C)C[C@H](n%12cc(C)c(=O)[nH]c%12=O)O%11)N(C)C)C[C@H](n%11ccc(N)nc%11=O)O%10)N(C)C)C[C@H](n%10ccc(N)nc%10=O)O9)N(C)C)C[C@H](n9cnc%10c(N)ncnc%109)O8)N(C)C)C[C@H](n8cc(C)c(=O)[nH]c8=O)O7)N(C)C)C[C@H](n7cc(C)c(=O)[nH]c7=O)O6)N(C)C)C[C@H](n6ccc(N)nc6=O)O5)N(C)C)C[C@H](n5cc(C)c(=O)[nH]c5=O)O4)N(C)C)C[C@H](n4ccc(N)nc4=O)O3)N(C)C)C[C@H](n3ccc(N)nc3=O)O2)N(C)C)CC1` (some centres unmarked) [(RX)8−PMO]: in data set [2], the “luciferase activity over the background” value was 10–15 fold; the “relative nuclear antisense activity in the oligoarginine, RX, RXR and RB panels” value is recorded as “highest nuclear antisense activities”. The “relative nuclear activity at 2 μM” value in data set [2] (2 μM, OptiMEM with 10% serum, eleven conjugates with 0-8 X compared) is reported as “highest activity”. Besides, in data set [2] (5 μM), the “change … of 10% serum” value was “nearly doubled”. Besides, the “relative nuclear activity at 5 μM” value in data set [2] (5 μM, OptiMEM with 10% serum, eleven conjugates with 0-8 X compared) was “highest activities”. Also, the “appearance of treated cells (microscopic images)” value in data set [5] is “rounded and detached from the culture well”. Besides, in data set [6], the “membrane damage / PI histogram shift with 0.5 or 5 h treatment” value was “little immediate membrane damage” and the “effect on membrane integrity at higher concentrations” value was “significantly affect membrane integrity”. Besides, the “effect of addition of 10% serum on membrane toxicity” value in data set [6] (24 h) is “significantly reduced membrane toxicity”. The “stability (of the peptide portion) in cells” value in data set [4] is reported as “completely degraded”. For the same compound, in data set [7], the hemolytic activity entry is on record as “compatible with red blood cells”. Besides, the cell viability in data set [1] (60 μM, OptiMEM with 10% serum, 24 h, mean of six data points) came out at 40%.
As for RXRRXRRXRRXRXB [(RXR)4−PMO], in data set [2], the “luciferase activity over the background” value was 10–15 fold; the “relative nuclear antisense activity in the oligoarginine, RX, RXR and RB panels” value is on record as “highest nuclear antisense activities”. For the same compound, the “change … of 10% serum” value in data set [2] (5 μM) is reported as “nearly doubled”. In addition, in data set [5], the “appearance of treated cells (microscopic images)” value is “rounded and detached from the culture well”. In data set [6], the “membrane damage / PI histogram shift with 0.5 or 5 h treatment” value is recorded as “slight shift towards the PI+ region; also recorded: little immediate membrane damage” and the “effect on membrane integrity at higher concentrations” value is reported as “significantly affect membrane integrity”. Besides, the “cells in the PI+ region” value in data set [6] (60 µM, 24 h, serum-free medium, flow cytometry) stood at 57%. Also, the “effect of addition of 10% serum on membrane toxicity” value in data set [6] (24 h) is recorded as “significantly reduced membrane toxicity”. For the same compound, in data set [7], the hemolytic activity result is “compatible with red blood cells”. For the same compound, in data set [8], the “toxicity in HepG2 cells” value was “dose-dependent inhibition of cell proliferation”.
As to RBRBRBRBRBB [(RB)5−PMO], in data set [2], the “luciferase activity compared with conjugates with 8 and 7 repeats” value was “much lower luciferase activity”.

These data come from PMC1976451 (Nucleic Acids Research, 2007).
